Results from different studies.
Lines come from different studies, so protocols differ.
MET M1250T: Hepatocyte growth factor receptor (MET, Homo sapiens, UniProt P08581, M1250T)
MET: Hepatocyte growth factor receptor (MET, Homo sapiens, UniProt P08581)
MET Y1235D: Hepatocyte growth factor receptor (MET, Homo sapiens, UniProt P08581, Y1235D)

Compound | target | test | conditions | remaining binding
CC1CCCN1c1nccc(-c2cnn3ncccc23)n1 (centres unmarked) | MET M1250T | binding | 1 µM | 100%
FC(F)(F)Oc1cccc(-c2cnc3ccc(-c4ccncc4)nn23)c1 | MET | cell-free assay, competition with immobilised ligand | 5 µM | 63%
Nc1ncc2c(n1)-c1c([nH]c3ccc(C#CC4CC4)cc13)CCCC2 | MET | binding, competition with immobilised ligand | 1 µM | 100%
CC(=O)Nc1c(C(C)=O)c(=O)n(C)c2nc(-c3ccc(Cl)cc3Cl)c(-c3ccc(Cl)cc3)cc12 | MET | cell-free assay, competition with immobilised ligand | 1 µM | 100%
CN(CCCC(F)(F)F)c1nccc(-c2cnn3ncccc23)n1 | MET M1250T | binding | 1 µM | 100%
O=C1CCc2cc(Nc3cc(OC4CCOCC4)c([N+](=O)[O-])cc3Cl)ccc2N1 | MET Y1235D | cell-free assay, competition with immobilised ligand | 1 µM | 100%
CN(c1nccc(-c2cnn3ncccc23)n1)C1CC1 | MET M1250T | binding | 1 µM | 100%
O=C(NCCCN1CCOCC1)c1ccc(Nc2nccc(-c3cc4ccccc4s3)n2)cc1 | MET M1250T | binding, competition with immobilised ligand | 1 µM | 69%
COc1cc(-c2cn(C3CCc4c(F)cccc4N(CC(F)(F)F)C3=O)nn2)ccc1-n1cnc(C)c1 (centres unmarked) | MET M1250T | cell-free assay, competition with immobilised ligand | 1 µM | 100%
COC(=O)Nc1nc2ccc(C(=O)c3ccccc3)cc2[nH]1 | MET | cell-free assay, competition with immobilised ligand | 10 µM | 32%
C[C@H](c1ccc(F)cc1)N(Cc1cccc(C(=O)O)c1)C(=O)c1cnc2ccccc2c1 | MET M1250T | cell-free assay, competition with immobilised ligand | 1 µM | 93%
COc1cnc(Nc2cccc(S(N)(=O)=O)c2)nc1N1CCN(c2ccccc2)C(=O)C1 | MET Y1235D | binding, competition with immobilised ligand | 1 µM | 100%
C[C@@H]1CN(c2ccc3ncc(-c4ccc5[nH]nc(C6CC6)c5c4)n3n2)C[C@H](C)O1 | MET | binding, competition with immobilised ligand | 50 nM | 89%
O=C(NC[C@@H]1[C@H]2CN(C(=O)OCc3cc(C(F)(F)F)cc(C(F)(F)F)c3)C[C@@H]12)c1ccc2[nH]nnc2c1 | MET M1250T | cell-free assay, competition with immobilised ligand | 1 µM | 100%
N[C@H]1CCN(c2nccc(-c3cnn4ncccc34)n2)C1 | MET | binding | 1 µM | 90%
CNC(=O)[C@@H]1CC[C@@H](n2c(-c3ccc4cnccc4c3)nc3ccc(C(=O)NCc4cccc(C(N)=O)c4)cc32)C1 | MET Y1235D | binding, competition with immobilised ligand | 1 µM | 92%
O=C(NCC1CCOCC1)c1n[nH]cc1NC(=O)c1c(F)cccc1F | MET | binding, competition with immobilised ligand | 1 µM | 100%
CN(C)C(=O)Cn1cc(-c2nc(C3(c4ccc(-c5cnc(N)nc5)cc4)CC3)no2)cn1 | MET Y1235D | cell-free assay, competition with immobilised ligand | 1 µM | 98%
O=C(c1ccc(Nc2nccc(-c3cc4ccccc4s3)n2)cc1)N1CCC(N2CCCC2)CC1 | MET M1250T | binding, competition with immobilised ligand | 1 µM | 68%
CN(C)c1nccc(-c2cnn3ncccc23)n1 | MET | binding | 1 µM | 89%
CN1CCN(c2ccc(Nc3nccc(-c4ccccc4)n3)cc2C(F)(F)F)CC1 | MET M1250T | binding | 10 µM | 24%
C[C@@H]1CCN(c2nccc(-c3cnn4ncccc34)n2)C1 | MET M1250T | binding | 1 µM | 98%
O=C(c1ccc(Nc2ncc(Cl)c(-c3ccc(Cl)s3)n2)cc1)N1CCC(N2CCCC2)CC1 | MET | binding, competition with immobilised ligand | 1 µM | 6.9%
